ChEMBL document CHEMBL4052607 (J Med Chem, 2017)
The source made the active and inactive calls. The rule behind the calls is not given here.

Experiments:
D(2) dopamine receptor [1] = molecular target: T1, D(2) dopamine receptor (Homo sapiens, UniProt P14416); test: Agonist activity at D2 long receptor (unknown origin) expressed in CHOK1 cells assessed as beta-arrestin recruitment up to 30 uM after 90 mins by DiscoveRx PathHunter assay; type: cell-based
How it was run: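 Agonist mode in CHO-K1 cells expressing D2R long isoform fused to a β-galactosidase fragment, with β-arrestin-2 carrying the complementary fragment. Compound in PBS plus 0.2 μM sodium metabisulfite was preincubated 90 min at 37°C. PathHunter reagent was then added for 30 min at RT and luminescence read. RLU were normalized to the response at maximal dopamine.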

D(2) dopamine receptor [2] = molecular target: T1, D(2) dopamine receptor; test: Displacement of [3H]N-methylspiperone from human D2L receptor expressed in HEK293 cell membranes after 1 hr by liquid scintillation counting analysis
How it was run: (§1)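 Membranes from HEK293 cells stably expressing hD2R (long) or hD3R, 10 μg protein per tube, were incubated with 0.4 nM [3H]N-methylspiperone in EBSS with 0.2 mM sodium metabisulfite. Compound was tested over 13 half-log steps, 10 μM to 10 pM, in triplicate for 1 h at RT. Nonspecific binding was set with 10 μM (+)-butaclamol. Bound ligand was collected on PEI-soaked GF/B filters and counted by scintillation. Ki came from Cheng-Prusoff, at least 3 experiments.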

Homo sapiens = species on record: Homo sapiens; test: Selectivity ratio of Ki for human D2 receptor to Ki for human D3 receptor; how it was run: as §1
D(3) dopamine receptor [3] = molecular target: T2, D(3) dopamine receptor (Homo sapiens, UniProt P35462)
T2 sequence (P35462 whole entry): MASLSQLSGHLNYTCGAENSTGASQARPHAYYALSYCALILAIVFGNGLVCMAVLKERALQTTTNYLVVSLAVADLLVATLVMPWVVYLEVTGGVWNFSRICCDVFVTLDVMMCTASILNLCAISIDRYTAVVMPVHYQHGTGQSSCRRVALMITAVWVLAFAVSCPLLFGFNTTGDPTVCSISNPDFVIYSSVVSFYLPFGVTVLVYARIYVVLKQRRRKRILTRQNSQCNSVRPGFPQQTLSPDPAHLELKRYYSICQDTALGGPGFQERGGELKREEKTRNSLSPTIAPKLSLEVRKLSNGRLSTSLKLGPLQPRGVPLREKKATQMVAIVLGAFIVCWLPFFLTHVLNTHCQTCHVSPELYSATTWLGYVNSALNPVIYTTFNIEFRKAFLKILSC

D(2) dopamine receptor [4] = molecular target: T1, D(2) dopamine receptor; test: Antagonist activity at D2 long receptor (unknown origin) expressed in CHOK1 cells assessed as inhibition of dopamine induced beta-arrestin recruitment after 90 mins by DiscoveRx PathHunter assay; type: cell-based
D(3) dopamine receptor [5] = molecular target: T2, D(3) dopamine receptor; test: Displacement of [3H]N-methylspiperone from human D3 receptor expressed in HEK293 cell membranes after 1 hr by liquid scintillation counting analysis

T1 sequence (P14416 whole entry, the tested form may be a part, canonical isoform): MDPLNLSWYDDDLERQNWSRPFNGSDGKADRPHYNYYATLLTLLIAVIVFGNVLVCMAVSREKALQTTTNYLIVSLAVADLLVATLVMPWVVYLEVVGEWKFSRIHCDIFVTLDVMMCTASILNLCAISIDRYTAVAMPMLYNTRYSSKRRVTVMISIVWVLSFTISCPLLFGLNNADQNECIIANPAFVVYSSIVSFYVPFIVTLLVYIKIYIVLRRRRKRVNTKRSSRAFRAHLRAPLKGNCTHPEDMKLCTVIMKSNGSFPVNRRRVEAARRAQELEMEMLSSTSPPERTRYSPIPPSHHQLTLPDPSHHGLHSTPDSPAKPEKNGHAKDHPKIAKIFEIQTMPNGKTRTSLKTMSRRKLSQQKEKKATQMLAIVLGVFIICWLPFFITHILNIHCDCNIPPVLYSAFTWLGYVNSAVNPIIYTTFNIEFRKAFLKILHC

N#Cc1ccc2c(c1)CCN(CC[C@H]1CC[C@H](NC(=O)c3ccnc4ccccc34)CC1)C2
Activity (D(2) dopamine receptor [1]): inactive

N#Cc1cccc(N2CCNCC2)c1
Ki (D(2) dopamine receptor [2]): 4.89 µM | Ratio Ki (Homo sapiens): 8.4 | Activity (D(2) dopamine receptor [1]): inactive | pKb (D(3) dopamine receptor [3]): 5.42 | Kb (D(2) dopamine receptor [4]): 2.09 µM | pKb (D(2) dopamine receptor [4]): 5.68 | Ki (D(3) dopamine receptor [5]): 0.581 µM

N#Cc1ccc2c(c1)CNCC2
Ki (D(2) dopamine receptor [2]): 11.4 µM | Ratio Ki (Homo sapiens): 7.5 | Activity (D(2) dopamine receptor [1]): inactive | pKb (D(3) dopamine receptor [3]): 5.49 | Kb (D(2) dopamine receptor [4]): 4.27 µM | pKb (D(2) dopamine receptor [4]): 5.37 | Ki (D(3) dopamine receptor [5]): 1.52 µM
